Sampled rows, rich in hits. Any-hit rate of the full collection: about 12%.
Autophagy mod: alters autophagy in cells. MEF GFP-LC3 puncta imaging; test concentration mostly 10 µM. calls only at 10 µM (by protocol). actives 0.98% (n = 190,000). AID 463193;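 active = percentage of spot-positive cells more than 3 SD above its plate mean, without a fluorescence outlier flag or 80% toxicity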;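 also: spot-positive cell cutoff set from DMSO-treated cells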
b-catenin transl: alters nuclear translocation of beta-catenin in HeLa cells; immunofluorescence imaging; nuclear translocation activity, % at 5 µM; actives 0.3% (n = 190,000); AID 1665;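 active = nuclear translocation activity above 50% at 5 µM, with a well cell count of 50 or more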;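 also: per-cell ratio of nuclear to cytoplasmic median beta-catenin stain intensity; plate controls were DMSO negative control for no effect and GSK-3 inhibitor IX positive control for full effect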
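System: HeLa cells, endogenous beta-catenin; compound dosing: 5 µM primary single dose, 0.1% DMSO, 0.02–20 µM confirmation series; incubation: 24 h compound exposure at 37°C, 5% CO2; signal: beta-catenin immunofluorescence imaging with DAPI; evaluation: % activation, nuclear-to-cytoplasmic median beta-catenin signal ratio per cell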
CHOP inhibitor: blocks CHOP induction under ER stress; CHO-K1 CHOP-promoter luciferase, tunicamycin-induced, 15-18 h; actives 3.8% (n = 220,000); inhibition, % at 10 µM; AID 2732;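 active = compounds that reduced the stress-induced luciferase reporter signal by more than about 70% of percent inhibition, limit read from the data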;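 also: 0% = tunicamycin plus vehicle and 100% = wells without tunicamycin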
Dynein transport: dynein cargo transport inhibition. z-score, hits read low. 3617.4 mouse cells, GR-EGFP nuclear translocation imaging; test concentration mostly 20 µM; stimulated with dexamethasone, 1 µM; stronger effect = lower value. actives 0.47% (n = 220,000). AID 1381;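 active = plate z-score of nuclear minus cytoplasmic receptor signal below a set negative limit, without overly bright fluorescence or cell loss, cut at about -3.5 in these data, passing the limit was not always enough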;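 also: z-score of nuclear minus cytoplasmic ring GR-EGFP intensity difference per well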
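Buffer or medium: tetracycline-free induction medium containing charcoal-stripped FBS / Reagent: dexamethasone agonist, 1.0 µM final, for 30 min / Technique: automated 10x imaging of fixed Hoechst-stained cells / Times: induction 48 h, compound 1 h, agonist 30 min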
MT stabilizer: microtubule stabilization, imaging screen. actives 0.83% (n = 200,000). % tubulin-high responders, % at 10 µM. HeLa tubulin immunostaining HCS, 24 h; share of cells brighter than vehicle mean+2SD;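 active = plate Z-score above 3 for both tubulin-high and condensed-nucleus cell shares, with cell loss under 80%, at 10 µM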;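 also: anti alpha tubulin signal scored within the nucleus-defined area of each cell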
Lmaj promast: inhibitors of Leishmania major promastigote growth; Leishmania major promastigotes, resazurin fluorescence viability; inhibition, % at 10 µM; actives 9% (n = 200,000); AID 1063; in the data active = inhibition above about 50%;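 also: promastigotes grown with compound for 44 hours at 28 °C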
* = called active by the depositor; i = inactive; · = not tested or not shown; + = active, no number.

SMILES	Autophagy mod	b-catenin transl	CHOP inhibitor	Dynein transport	MT stabilizer	Lmaj promast
COc1ccc(S(=O)(=O)Nc2ccccc2C(=O)Nc2nc(-c3ccc(F)cc3)cs2)cc1OC	i	2	41	0.18	2	53*
CC(=O)OCCN(Cc1ccccc1)Cc1ccc2c(c1)OCO2	i	-2	70*	-0.59	1	-2
Cc1ccc(/C=N/Nc2ccnc3cc(Cl)ccc23)c(C)c1	i	-2	105*	0.24	14	100*
O=S(=O)(c1ccc(OCC(O)CNC23CC4CC(CC(C4)C2)C3)c(Cl)c1)N1CCOCC1 (stereo not given)	i	0	29	0.63	5	94*
COc1ccc(NS(=O)(=O)c2cc(C)ccc2C)cc1	i	0	·	-0.27	59*	0
Cc1ccc(NC(=O)CCCc2nc3ccccc3s2)c(O)c1	i	-4	26	0.97	4	6
COc1ccc(CN(C)C2CCCCC2)cc1	i	-3	-7	-0.49	5	87*
Cn1c(=O)n(C)c2cc([N+](=O)[O-])c(N3CCN(S(=O)(=O)c4ccc(C(C)(C)C)cc4)CC3)cc21	i	1	75*	1.4	3	70*
CCCCOc1ccc(C(=O)NNC(=S)NC(=O)CC)cc1	i	3	31	0.4	1	93*
O=C(Nc1nc(-c2ccco2)c(-c2ccco2)s1)C1CCC1	i	·	0	-0.47	2	86*
Cc1ccc([N+](=O)[O-])cc1N/C=C1\CCc2ccccc2C1=O	i	·	85*	-0.33	3	-2
CCCOc1ccc(OCCOCCN2CCc3ccccc3C2)cc1	i	·	28	-0.72	2	97*
O=C(O)COc1ccccc1/C=N/NC(=O)CSc1nnc(SCc2ccccc2)s1	·	0	-6	0.73	·	·
CC(C)(C)CC(C)(C)NCC(O)COc1c(F)cc(Br)cc1F (stereo not given)	i	·	66	-1.5	2	100*
Cc1cccc(NCc2ccc(O)c3ncccc23)c1	i	-1	-31	-0.5	5	-4
O=C(COc1ccccc1-c1ccccc1)N/N=C/c1cccnc1	i	46	5	-1.1	14*	11
CCCn1c(SCc2nc(-c3cccs3)no2)nnc1-c1ccncc1	i	-1	20	-0.17	4	-5
S=C(c1ccc(-c2ccc(Cl)c(Cl)c2)o1)N1CCOCC1	i	0	47	-1.2	3	-3
Cc1noc(C)c1S(=O)(=O)NCCN1CCN(c2ccccc2)CC1	i	-2	-18	0.35	1	-2
COc1ccccc1NS(=O)(=O)c1ccc(C)c(NC(=O)NC2CCCCC2)c1	i	-1	23	2.3	3	100*
C=CCn1c(SCCN2CCCC2)nc2c([nH]c3ccccc32)c1=O	i	-2	-11	0.58	2	31
CCOC(=O)c1c(NC(=O)CSC2=NN3CCCC(=O)N=C3S2)sc2c1CCCCC2	i	3	11	0.12	3	-1
O=C(Nc1sc2c(c1C(=O)N1CCOCC1)CCCCC2)c1cccnc1	i	-1	-1	2.8	3	17
Nc1ccc2c(c1)Cc1cc([N+](=O)[O-])ccc1-2	+	-1	29	-6.9	3	1
COc1ccc(O)c(N)c1	i	4	-18	-0.25	4	98*
SMILES	Autophagy mod	b-catenin transl	CHOP inhibitor	Dynein transport	MT stabilizer	Lmaj promast
CCOc1ccc(OCCN2CCCCC2)cc1	i	0	10	-0.64	3	1
CC(=O)N1CCCN(Cc2cn(-c3cccc(C)c3)nc2-c2cccc(F)c2)CC1	·	1	-25	-0.71	·	·
CCNCCNc1ccc(Cl)cc1[N+](=O)[O-]	i	·	·	0.2	4	60*
Cn1nc(C(=O)Nc2nc3ccccc3[nH]2)ccc1=O	i	1	-7	1.1	2	-1
Cc1oc(-c2ccc(Cl)cc2)nc1CN1CCCC(C(=O)NCc2ccccn2)C1 (stereo not given)	i	3	40	-1.4	6	-3
N#CCCN(Cc1ccccc1)C(=O)Nc1ccccc1	·	-1	-6	-0.24	·	·
S=C(NCc1ccncc1)Nc1cccc(Cl)c1	i	-8	15	-0.36	5	12
Cc1nn(C)c(C)c1/C=C/C(=O)c1cccs1	i	·	-12	-1.4	3	72*
Cn1ncc(N=Cc2c(O)ccc3ccccc23)c1C(=O)Nc1cccc(Cl)c1	+	9	76*	-0.06	15*	10
N#Cc1ccc(C(=O)Nc2cccc3ncccc23)c(F)c1	i	0	7	-0.055	6	-7
Cc1[nH]c(=O)[nH]c(=O)c1CSc1nnc(CCCCCNC(=O)OC(C)(C)C)o1	i	0	2	-0.28	1	-5
O=C(NC(NCc1cccnc1)C(Cl)(Cl)Cl)c1cccc2ccccc12 (stereo not given)	i	2	21	1.4	2	84*
CCOC(=O)c1ccc(Oc2c(C)oc3c(CN4CCN(C)CC4)c(O)ccc3c2=O)cc1	i	0	11	-0.84	3	100*
O=C(Nc1ccccc1)N1CCNCC1	·	-1	-3	-0.56	·	·
O=C(COC(=O)c1ccccc1Nc1cccc(C(F)(F)F)c1)NCc1ccco1	i	·	79*	-0.68	4	-3
Cc1cccc(C(=O)NNC(=O)c2ccc(-c3ccccc3)cc2)c1	i	0	51	-0.47	2	-4
COc1ccccc1Nc1cc(N2CCOCC2)c2nonc2c1[N+](=O)[O-]	i	-1	-32	-0.45	16*	0
Cc1oc(S(=O)(=O)N(C)C)cc1C(=O)Nc1ccc(Cl)cc1	·	0	17	-1.2	·	·
Cc1ccc(NC(=O)CSc2nc3ccccc3c(=O)n2CCCC(=O)NCCCN2CCOCC2)cc1C	i	-1	-9	-0.46	2	3
COc1ccc(/C=C/C(=O)c2cc(Cl)cc(Cl)c2O)c(OC)c1	·	1	71*	0.41	·	·
COc1cc(/C=C2\SC(=O)N(Cc3ccc(Cl)cc3)C2=O)cc([N+](=O)[O-])c1O	i	0	107*	0.67	6	3
COC(=O)c1ccc(NC(=O)Cc2ccc(C)cc2)cc1	i	1	-21	0.3	1	65*

Assay outcomes (PubChem)
